Test results as given in ChEMBL document CHEMBL4622983, “Structure-Activity Relationship Studies of α-Ketoamides as Inhibitors of the Phospholipase A and Acyltransferase Enzyme Family” (J Med Chem, 2020).
Active and inactive are the calls of the source. The rule behind the calls is not given here.

Key:
[1] = system: U2OS; experiment: Downregulation of N-docosahexaenoylethanolamine level in human U2OS cells at 10 uM after 4 hrs by LC-MS/MS analysis; assay type: functional, cell-based
In short: (§1)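 U2OS cells transfected with PLAAT2, PLAAT5 or empty vector (PEI, 1:5 plasmid/PEI). At 24 h, switched to serum-free medium with 10 μM compound (0.1% DMSO) or DMSO for 4 h at 37 °C. Pellets extracted with MTBE against deuterated internal standards. NAEs, 2-AG and free fatty acids quantified by LC–MS/MS, normalized to live cell count. Four biological replicates; one-way ANOVA.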

[2] = system: U2OS; experiment: Inhibition of serine hydrolase in human U2OS cytosolic fraction at 10 uM preincubated for 30 mins followed by MB064 addition and measured after 15 mins by SDS-PAGE based competitive ABPP analysis
In short: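 U2OS cytosol or membrane lysate at 2.5 μg/μL, pretreated with inhibitor or DMSO vehicle for 30 min at rt. Probe then added for 15 min at rt: MB064 at 2 μM or FP-TAMRA at 500 nM. Samples denatured in Laemmli buffer and resolved by SDS-PAGE. In-gel fluorescence scanned at Cy3/Cy5 settings and normalized to Coomassie staining.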

[3] = target: T1, Phospholipase A and acyltransferase 5 (Homo sapiens) (UniProt Q96KN8); experiment: Inhibition of full-length C-terminal FLAG-tagged human PLAAT5 expressed in human U2OS cells assessed as reduction in arachidonic acid level at 10 uM incubated for 4 hrs by LC-MS/MS analysis; assay type: cell-based; in short: as §1
T1 sequence (whole entry): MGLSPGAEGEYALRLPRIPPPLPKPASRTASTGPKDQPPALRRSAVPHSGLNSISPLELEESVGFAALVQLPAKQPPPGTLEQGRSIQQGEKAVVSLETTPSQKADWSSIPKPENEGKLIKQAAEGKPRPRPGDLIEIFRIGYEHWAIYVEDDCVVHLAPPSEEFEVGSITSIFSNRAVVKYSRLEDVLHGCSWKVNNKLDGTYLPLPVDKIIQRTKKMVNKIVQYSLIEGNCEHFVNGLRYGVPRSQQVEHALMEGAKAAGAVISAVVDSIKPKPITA

[4] = target: Monoglyceride lipase (Homo sapiens) (UniProt Q99685); experiment: Inhibition of human MAGL expressed in HEK293 cells assessed as enzyme remaining activity at 10 uM measured by natural substrate-based fluorescence assay relative to control
Chain of Monoglyceride lipase (Homo sapiens) (Q99685 whole entry): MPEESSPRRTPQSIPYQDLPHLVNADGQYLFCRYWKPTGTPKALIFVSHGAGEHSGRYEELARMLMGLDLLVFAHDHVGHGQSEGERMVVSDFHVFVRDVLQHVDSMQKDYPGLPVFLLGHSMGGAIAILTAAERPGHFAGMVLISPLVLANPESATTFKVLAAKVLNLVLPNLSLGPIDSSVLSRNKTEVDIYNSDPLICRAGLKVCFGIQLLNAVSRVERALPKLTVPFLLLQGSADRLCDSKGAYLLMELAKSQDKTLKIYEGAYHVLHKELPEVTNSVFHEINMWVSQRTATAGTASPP

[5] = system: U2OS; experiment: Downregulation of N-linoleoylethanolamine level in human U2OS cells at 10 uM after 4 hrs by LC-MS/MS analysis; assay type: functional, cell-based; in short: as §1
[6] = target: T1, Phospholipase A and acyltransferase 5 (Homo sapiens); experiment: Inhibition of full-length C-terminal FLAG-tagged human PLAAT5 expressed in human U2OS cells assessed as reduction in absolute N-oleoylethanolamine level at 10 uM incubated for 4 hrs by LC-MS/MS analysis; assay type: cell-based; in short: as §1
[7] = target: T2, Phospholipase A and acyltransferase 3 (Homo sapiens, UniProt P53816); experiment: Inhibition of full-length C-terminal FLAG-tagged human PLAAT3 expressed in HEK293T cell lysate preincubated for 30 mins followed by MB064 addition and measured after 20 mins by SDS-PAGE based ABPP analysis; assay type: cell-free, HEK-293T
T2 sequence (P53816 whole entry): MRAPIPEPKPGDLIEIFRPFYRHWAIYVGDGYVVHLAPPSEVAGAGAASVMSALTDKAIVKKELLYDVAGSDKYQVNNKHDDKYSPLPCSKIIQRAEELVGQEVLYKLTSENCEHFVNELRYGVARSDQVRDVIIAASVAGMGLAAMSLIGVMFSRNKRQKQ
In short: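 Dose–response competitive ABPP on cytosol only, from HEK293T overexpressing FLAG-tagged PLAAT. Inhibitor 30 min rt, then MB064 20 min rt. PLAAT2 0.25 μg/μL with 250 nM probe; PLAAT3 0.5 μg/μL with 250 nM; PLAAT4 and PLAAT5 1 μg/μL with 500 nM. Fluorescence normalized to Coomassie. IC50 from curves, reported as pIC50 ± SEM, n = 3.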

[8] = target: Cannabinoid receptor 1 (Homo sapiens) (UniProt P21554); experiment: Displacement of [3H]CP55940 from human CB1 receptor expressed in CHOK1 cell membranes at 10 uM by liquid scintillation spectrometry analysis; conditions: CHO-K1
Chain of Cannabinoid receptor 1 (Homo sapiens) (P21554 whole entry): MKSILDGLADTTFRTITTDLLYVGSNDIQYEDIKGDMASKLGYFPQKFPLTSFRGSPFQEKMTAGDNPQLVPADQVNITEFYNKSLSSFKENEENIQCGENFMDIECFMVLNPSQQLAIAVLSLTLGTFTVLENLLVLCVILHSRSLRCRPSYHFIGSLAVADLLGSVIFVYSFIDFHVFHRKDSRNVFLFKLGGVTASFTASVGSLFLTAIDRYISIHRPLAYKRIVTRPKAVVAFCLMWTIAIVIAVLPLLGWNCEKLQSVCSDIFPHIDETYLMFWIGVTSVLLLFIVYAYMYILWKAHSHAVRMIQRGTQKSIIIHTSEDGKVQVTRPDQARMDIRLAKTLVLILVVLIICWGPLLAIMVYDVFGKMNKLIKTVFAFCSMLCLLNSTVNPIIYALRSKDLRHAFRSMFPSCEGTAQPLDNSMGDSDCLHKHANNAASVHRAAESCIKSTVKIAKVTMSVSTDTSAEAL
In short: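 [3H]CP55940 displacement at human CB1 or CB2 receptors, single test concentration 10 μM. Result expressed as % radioligand displacement ± SD (N = 2, n = 2).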

[9] = target: Cytosolic phospholipase A2 (Homo sapiens) (UniProt P47712); experiment: Inhibition of human PLA2G4A expressed in HEK293T cell lysates at 50 uM preincubated for 30 mins followed by FP-TAMRA addition and measured after 20 mins by SDS-PAGE based competitive ABPP analysis; assay type: cell-free; conditions: HEK-293T
Chain of Cytosolic phospholipase A2 (Homo sapiens) (P47712 whole entry): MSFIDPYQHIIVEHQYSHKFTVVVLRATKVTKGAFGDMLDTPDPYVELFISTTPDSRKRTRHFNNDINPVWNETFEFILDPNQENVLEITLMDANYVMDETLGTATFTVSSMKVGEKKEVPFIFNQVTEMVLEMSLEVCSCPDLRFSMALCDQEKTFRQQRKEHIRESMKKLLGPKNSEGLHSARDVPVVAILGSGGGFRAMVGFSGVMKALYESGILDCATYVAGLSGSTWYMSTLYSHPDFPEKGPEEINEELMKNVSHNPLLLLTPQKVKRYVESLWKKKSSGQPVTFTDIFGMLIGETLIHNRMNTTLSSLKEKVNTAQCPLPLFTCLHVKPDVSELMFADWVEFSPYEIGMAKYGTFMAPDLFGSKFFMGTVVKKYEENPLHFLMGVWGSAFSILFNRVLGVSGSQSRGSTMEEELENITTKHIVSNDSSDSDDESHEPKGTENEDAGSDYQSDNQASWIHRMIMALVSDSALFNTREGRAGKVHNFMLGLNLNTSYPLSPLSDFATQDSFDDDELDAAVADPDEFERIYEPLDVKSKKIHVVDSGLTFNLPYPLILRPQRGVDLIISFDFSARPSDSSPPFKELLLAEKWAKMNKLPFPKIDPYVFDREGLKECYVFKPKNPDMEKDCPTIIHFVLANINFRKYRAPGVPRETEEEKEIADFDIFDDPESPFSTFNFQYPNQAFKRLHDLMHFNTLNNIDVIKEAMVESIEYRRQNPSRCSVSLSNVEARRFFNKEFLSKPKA

[10] = target: T1, Phospholipase A and acyltransferase 5 (Homo sapiens); experiment: Inhibition of full-length C-terminal FLAG-tagged human PLAAT5 expressed in human U2OS cells assessed as reduction in N-docosahexaenoylethanolamine level at 10 uM incubated for 4 hrs by LC-MS/MS analysis; assay type: cell-based; in short: as §1
[11] = target: T3, Phospholipase A and acyltransferase 2 (Homo sapiens) (UniProt Q9NWW9); experiment: Inhibition of full-length C-terminal FLAG-tagged human PLAAT2 expressed in human U2OS cells assessed as reduction in absolute N-linoleoylethanolamine level at 10 uM incubated for 4 hrs by LC-MS/MS analysis; assay type: cell-based; in short: as §1
T3 sequence (whole entry): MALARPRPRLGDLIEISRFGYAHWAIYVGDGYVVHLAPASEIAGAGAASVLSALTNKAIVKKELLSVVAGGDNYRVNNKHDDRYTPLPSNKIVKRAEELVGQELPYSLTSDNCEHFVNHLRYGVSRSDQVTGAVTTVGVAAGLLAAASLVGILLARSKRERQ

[12] = system: U2OS; experiment: Downregulation of N-stearoylethanolamine level in human U2OS cells at 10 uM after 4 hrs by LC-MS/MS analysis; assay type: functional, cell-based; in short: as §1
[13] = target: T3, Phospholipase A and acyltransferase 2 (Homo sapiens); experiment: Inhibition of full-length C-terminal FLAG-tagged human PLAAT2 expressed in human U2OS cells assessed as reduction in absolute N-stearoylethanolamine level at 10 uM incubated for 4 hrs by LC-MS/MS analysis; assay type: cell-based; in short: as §1
[14] = target: T3, Phospholipase A and acyltransferase 2 (Homo sapiens); experiment: Inhibition of full-length C-terminal FLAG-tagged human PLAAT2 expressed in human U2OS cells assessed as reduction in absolute N-eicosapentaenoylethanolamine level at 10 uM incubated for 4 hrs by LC-MS/MS analysis; assay type: cell-based; in short: as §1
[15] = target: T3, Phospholipase A and acyltransferase 2 (Homo sapiens); experiment: Inhibition of full-length C-terminal FLAG-tagged human PLAAT2 expressed in human U2OS cells assessed as reduction in 2-AG level at 10 uM incubated for 4 hrs by LC-MS/MS analysis; assay type: cell-based; in short: as §1
[16] = target: Diacylglycerol lipase-beta (Mus musculus) (UniProt Q91WC9); experiment: Inhibition of mouse brain membrane DAGLbeta assessed as enzyme remaining activity at 10 uM preincubated for 30 mins followed by MB064 or FP-TAMRA addition and measured after 15 mins by SDS-PAGE based ABPP analysis relative to control; assay type: cell membranes
Chain of Diacylglycerol lipase-beta (Mus musculus) (Q91WC9 whole entry): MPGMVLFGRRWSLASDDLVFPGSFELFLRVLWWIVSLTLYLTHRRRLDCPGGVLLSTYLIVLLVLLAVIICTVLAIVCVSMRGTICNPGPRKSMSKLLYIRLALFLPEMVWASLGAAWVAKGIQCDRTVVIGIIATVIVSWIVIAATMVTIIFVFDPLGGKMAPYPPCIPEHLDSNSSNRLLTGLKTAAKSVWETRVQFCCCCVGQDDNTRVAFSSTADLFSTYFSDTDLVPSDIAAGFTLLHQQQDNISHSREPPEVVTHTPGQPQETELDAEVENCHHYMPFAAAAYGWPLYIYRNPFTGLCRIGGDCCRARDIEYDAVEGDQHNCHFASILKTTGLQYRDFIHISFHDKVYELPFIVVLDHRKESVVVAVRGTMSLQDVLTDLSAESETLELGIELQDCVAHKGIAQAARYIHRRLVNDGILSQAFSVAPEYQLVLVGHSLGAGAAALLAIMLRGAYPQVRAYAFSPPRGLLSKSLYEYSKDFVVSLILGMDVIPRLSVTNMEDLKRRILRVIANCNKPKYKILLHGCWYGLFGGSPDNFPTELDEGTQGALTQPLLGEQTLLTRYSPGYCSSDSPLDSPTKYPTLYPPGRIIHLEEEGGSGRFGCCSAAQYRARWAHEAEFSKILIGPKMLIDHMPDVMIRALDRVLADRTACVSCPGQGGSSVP
In short: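 Mouse brain membrane proteome (2 μg/μL) preincubated with 10 μM inhibitor for 30 min at rt. Then MB064 250 nM or FP-TAMRA 500 nM for 15 min at rt. Resolved on 10% SDS-PAGE, fluorescence normalized to Coomassie. Reported as % remaining activity ± SD, n = 3.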

inhibition [2]: inactive
inhibition [3]: inactive
Activity [4]: 105%
inhibition [6]: Active
IC50 [7]: 251 nM
Activity [8]: 49%
inhibition [9]: inactive
inhibition [10]: inactive
inhibition [11]: Active
inhibition [13]: Active
inhibition [14]: Active
inhibition [15]: inactive
Activity [16]: 83%
SMILES: O=C(CCCc1ccccc1)C(=O)NCCc1ccc(Oc2ccccc2)cc1
inhibition [1]: inactive
inhibition [5]: inactive
inhibition [12]: inactive
